Laboratory results reported in ChEMBL document CHEMBL4665879, “Design, synthesis and evaluation of a baicalin and berberine hybrid compound as therapeutic agent for ulcerative colitis” (2020).
The source made the active and inactive calls. The rule behind the calls is not given here.

What was measured:
Salmonella typhi = experiment: Antibacterial activity against Typhoid bacillus 50071-16 after 24 hrs by microdilution method; type: functional, organism-based; details: Salmonella enterica subsp. enterica serovar Typhi
How it was run: (§1)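 Test agents diluted in culture medium at ratios 1:2.5 to 1:640 (twofold series) and steam-sterilized; pure water as control. Inoculum from 4–5 colonies grown in nutrient broth 8 h at 37 °C, then diluted to 1.5×10^5 CFU/mL. Broth microdilution in 96-well plate, 0.1 ml strain suspension per well, 37 °C 24 h; MIC read visually.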

Candida albicans = experiment: Antifungal activity against Candida albicans 98001 after 24 hrs by microdilution method; type: functional, organism-based
How it was run: (§2)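 Broth microdilution in Mueller Hinton medium, drug media diluted 1:2.5 to 1:640 and sterilized with circulating steam; pure water as control. Four to five colonies grown in nutrient broth 8 h at 37 °C and diluted to 1.5×10^5 CFU/mL. 0.1 ml per well, incubated 37 °C for 24 h; MIC read by observation.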

Pseudomonas aeruginosa = experiment: Antibacterial activity against Pseudomonas aeruginosa 10211 incubated for 24 hrs; type: functional, organism-based; how it was run: as §2
Mus musculus [1] = experiment: Anti-ulcerative colitis activity in DSS-induced BALB/c mouse ulcerative colitis model assessed as colon weight at 50 mg/kg administrated for 14 days (reference value: 0.369 +/- 0.023 g); type: functional; details: time 14 day
How it was run: (§3)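 Male SPF BALB/c mice (18–22 g), n = 8 per group. Colitis induced with freshly prepared 5% DSS (MW 36,000–50,000) in pure water as drinking water ad libitum for 7 days. Treatment at 50 mg/kg ran from day 1 for 14 days; control and model groups received pure water. Mice sacrificed after 14 days of treatment. Data as means ± S.E.M.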

Mus musculus [2] = experiment: Anti-inflammatory activity against DSS-induced ulcerative colitis BALB/c mouse model assessed as reduction in TNF-alpha mRNA expression in colon tissue at 50 mg/kg administrated for 14 days by RT-qPCR analysis; type: functional, organism-based; details: time 14.0 day; how it was run: as §3
Mus musculus [3] = experiment: Anti-inflammatory activity against DSS-induced ulcerative colitis BALB/c mouse model assessed as reduction in IL-1beta mRNA expression in colon tissue at 50 mg/kg administrated for 14 days by RT-qPCR analysis; type: functional, organism-based; details: time 14.0 day; how it was run: as §3
Mus musculus [4] = experiment: Anti-inflammatory activity against DSS-induced ulcerative colitis BALB/c mouse model assessed as reduction in MPO activity in colon tissue at 50 mg/kg administrated for 14 days by colorimetric method; type: functional, organism-based; details: time 14.0 day; how it was run: as §3
Mus musculus [5] = experiment: Anti-ulcerative colitis activity in DSS-induced BALB/c mouse ulcerative colitis model assessed as increase in cecum weight at 50 mg/kg administrated for 14 days; type: functional, organism-based; details: time 14.0 day; how it was run: as §3
Mus musculus [6] = experiment: Anti-inflammatory activity against DSS-induced ulcerative colitis BALB/c mouse model assessed as reduction in mast cells infiltration in colon tissue at 50 mg/kg administrated for 14 days by aldehyde-fuchsin orange G staining based assay; type: functional, organism-based; details: time 14.0 day; how it was run: as §3
Mus musculus [7] = experiment: Anti-ulcerative colitis activity in DSS-induced BALB/c mouse ulcerative colitis model assessed as colon length/colon weight ratio at 50 mg/kg administrated for 14 days (reference value: 22.608 +/- 2.655 cm/g); type: functional; details: time 14 day; how it was run: as §3
Mus musculus [8] = experiment: Anti-inflammatory activity against DSS-induced ulcerative colitis BALB/c mouse model assessed as reduction in colon macroscopic scores at 50 mg/kg administrated for 14 days; type: functional, organism-based; details: time 14.0 day; how it was run: as §3
Escherichia coli = experiment: Antibacterial activity against Escherichia coli 44113-5 after 24 hrs by microdilution method; type: functional, organism-based; how it was run: as §2
Mus musculus [9] = experiment: Anti-ulcerative colitis activity in DSS-induced BALB/c mouse ulcerative colitis model assessed as decrease in spleen weight at 50 mg/kg administrated for 14 days; type: functional, organism-based; details: time 14.0 day; how it was run: as §3
Mus musculus [10] = experiment: Anti-inflammatory activity against DSS-induced ulcerative colitis BALB/c mouse model assessed as reduction in TNF-alpha protein expression in colon tissue at 50 mg/kg administrated for 14 days by Western blot analysis; type: functional, organism-based; details: time 14.0 day; how it was run: as §3
Mus musculus [11] = experiment: Anti-ulcerative colitis activity in DSS-induced BALB/c mouse ulcerative colitis model assessed as colon length at 50 mg/kg administrated for 14 days (reference value: 8.350 +/- 1.111 cm); type: functional; details: time 14 day; how it was run: as §3
Mus musculus [12] = experiment: Anti-inflammatory activity against DSS-induced ulcerative colitis BALB/c mouse model assessed as reduction in IL-1beta protein expression in colon tissue at 50 mg/kg administrated for 14 days by Western blot analysis; type: functional, organism-based; details: time 14.0 day; how it was run: as §3
Staphylococcus aureus = experiment: Antibacterial activity against Staphylococcus aureus 261112-5 after 24 hrs by microdilution method; type: functional, organism-based; how it was run: as §2
Mus musculus [13] = experiment: Anti-ulcerative colitis activity in DSS-induced BALB/c mouse ulcerative colitis model of assessed as reduction in disease activity index at 50 mg/kg administrated for 14 days; type: functional, organism-based; details: time 14.0 day; how it was run: as §3
Mus musculus [14] = experiment: Anti-inflammatory activity against DSS-induced ulcerative colitis BALB/c mouse model assessed as reduction in IL-6 protein expression in colon tissue at 50 mg/kg administrated for 14 days by Western blot analysis; type: functional, organism-based; details: time 14.0 day; how it was run: as §3
Mus musculus [15] = experiment: Anti-ulcerative colitis activity in DSS-induced BALB/c mouse ulcerative colitis model assessed as inhibited inflammation in colon at 50 mg/kg administrated for 14 days by H and E staining analysis; type: functional, organism-based; details: time 14.0 day; how it was run: as §3
Mus musculus [16] = experiment: Anti-inflammatory activity against DSS-induced ulcerative colitis BALB/c mouse model assessed as reduction in IL-6 mRNA expression in colon tissue at 50 mg/kg administrated for 14 days by RT-qPCR analysis; type: functional, organism-based; details: time 14.0 day; how it was run: as §3
Mus musculus [17] = experiment: Anti-inflammatory activity against DSS-induced ulcerative colitis BALB/c mouse model assessed as increase in SOD levels in colon tissue at 50 mg/kg administrated for 14 days by xanthine oxidase based method; type: functional, organism-based; details: time 14.0 day; how it was run: as §3
Streptococcus pneumoniae = experiment: Antibacterial activity against Streptococcus pneumoniae 32215 after 24 hrs by microdilution method; type: functional, organism-based; how it was run: as §2
Mus musculus [18] = experiment: Anti-ulcerative colitis activity in DSS-induced BALB/c mouse ulcerative colitis model assessed as reduction in colon damage at 50 mg/kg administrated for 14 days by H and E staining analysis; type: functional, organism-based; details: time 14.0 day; how it was run: as §3
Mus musculus [19] = experiment: Anti-ulcerative colitis activity in DSS-induced BALB/c mouse ulcerative colitis model assessed as promoted regeneration of intestinal mucosa at 50 mg/kg administrated for 14 days by H and E staining analysis; type: functional, organism-based; details: time 14.0 day; how it was run: as §3
[20] = system: Salmonella enterica subsp. enterica serovar Paratyphi B; experiment: Antibacterial activity against Salmonella paratyphi B 0039 after 24 hrs by microdilution method; type: functional, organism-based; details: 39; how it was run: as §1
Mus musculus [21] = experiment: Anti-ulcerative colitis activity in DSS-induced BALB/c mouse ulcerative colitis model assessed as decrease in histological scores at 50 mg/kg administrated for 14 days by H and E staining analysis; type: functional, organism-based; details: time 14.0 day; how it was run: as §3
Streptococcus pyogenes = experiment: Antibacterial activity against streptococcus hemolyticus 32210 after 24 hrs by microdilution method; type: functional, organism-based; how it was run: as §2

| SMILES | Activity (Salmonella typhi) | Activity (Candida albicans) | Activity (Pseudomonas aeruginosa) | Activity (Mus musculus [1]) [g] | Activity (Mus musculus [2]) | Activity (Mus musculus [3]) | Activity (Mus musculus [5]) | Ratio (Mus musculus [7]) | Activity (Escherichia coli) | Activity (Mus musculus [9]) | Activity (Mus musculus [10]) | Activity (Mus musculus [11]) [cm] | Activity (Mus musculus [12]) | Activity (Staphylococcus aureus) | Activity (Mus musculus [13]) | Activity (Mus musculus [14]) | Activity (Mus musculus [16]) | Activity (Streptococcus pneumoniae) | Activity (Mus musculus [18]) | Activity [20] | other results |
| --- | --- | --- | --- | --- | --- | --- | --- | --- | --- | --- | --- | --- | --- | --- | --- | --- | --- | --- | --- | --- | --- |
| COc1ccc2cc3[n+](cc2c1OCCCCOC(=O)[C@H]1O[C@@H](Oc2cc4oc(-c5ccccc5)cc(=O)c4c(O)c2O)[C@H](O)[C@@H](O)[C@@H]1O)CCc1cc2c(cc1-3)OCO2 | Active | Active | Active | 0.311 | Active | Active | Active | 29.769 | Active | Active | Active | 9.288 | Active | Active | Active | Active | Active | Active | Active | Active | Activity (Mus musculus [4]): Active; Activity (Mus musculus [6]): Active; Activity (Mus musculus [8]): Active; Activity (Mus musculus [15]): Active; Activity (Mus musculus [17]): Active; Activity (Mus musculus [19]): Active; Activity (Mus musculus [21]): Active; Activity (Streptococcus pyogenes): Active |
| O=C(O)[C@H]1O[C@@H](Oc2cc3oc(-c4ccccc4)cc(=O)c3c(O)c2O)[C@H](O)[C@@H](O)[C@@H]1O [BAICALIN] | inactive | inactive | inactive | 0.369 | inactive | inactive | inactive | 24.172 | inactive | inactive | inactive | 8.74 | inactive | inactive | inactive | inactive | inactive | inactive | inactive | inactive | Activity (Streptococcus pyogenes): inactive |
| COc1ccc2cc3[n+](cc2c1OC)CCc1cc2c(cc1-3)OCO2.[Cl-] [BERBERINE CHLORIDE] | Active | Active | Active | 0.315 | Active | Active | Active | 28.175 | Active | inactive | Active | 8.95 | Active | Active | Active | Active | Active | Active | Active | Active | Activity (Mus musculus [4]): Active; Activity (Mus musculus [6]): Active; Activity (Mus musculus [15]): Active; Activity (Mus musculus [19]): Active; Activity (Mus musculus [21]): Active; Activity (Streptococcus pyogenes): Active |
